# Screens: PubChem BioAssay, The Scripps Research Institute Molecular Screening Center
# Compounds with a hit are over-represented: about 1.9% of the library has one in this group of screens.
# CHRM4 PAM – CHRM4 positive allosteric modulation; P08173; 0.4% of 360,000 active; activation, % at 3 µM; CHO-K1 hM4/Gqi5, Fluo-8 calcium fluorescence, ACh EC20; 0% = ACh EC20, 100% = maximal ACh;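 active = activation above its plate's cutoff, the mean activation of sample wells plus 3 SD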
# M4 antag – blocks acetylcholine activation of human M4 receptor. 0.73% of 360,000 active. CHO-hM4 cells, ACh EC80, Fluo-8 calcium fluorescence. P08173. inhibition, % at 3 µM;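 active = inhibition above its plate's cutoff, the mean inhibition of sample wells plus 3 SD, cut at about 27% in these data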;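 also: 0% = acetylcholine EC80 with DMSO and 100% = DMSO without agonist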
# M5 PAM – positive allosteric modulators of human muscarinic M5 receptor. P08912. CHO-K1 hM5, Fluo-8 calcium, ACh EC20 PAM; 0% = ACh EC20, 100% = ACh EC100. activation, % at 3 µM. 0.3% of 360,000 active. AID 624038;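 active = activation above the run cutoff, the mean activation of all test compounds plus 3 SD, cut at about 18% in these data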
# Target sequence (P08912 whole entry, looked up): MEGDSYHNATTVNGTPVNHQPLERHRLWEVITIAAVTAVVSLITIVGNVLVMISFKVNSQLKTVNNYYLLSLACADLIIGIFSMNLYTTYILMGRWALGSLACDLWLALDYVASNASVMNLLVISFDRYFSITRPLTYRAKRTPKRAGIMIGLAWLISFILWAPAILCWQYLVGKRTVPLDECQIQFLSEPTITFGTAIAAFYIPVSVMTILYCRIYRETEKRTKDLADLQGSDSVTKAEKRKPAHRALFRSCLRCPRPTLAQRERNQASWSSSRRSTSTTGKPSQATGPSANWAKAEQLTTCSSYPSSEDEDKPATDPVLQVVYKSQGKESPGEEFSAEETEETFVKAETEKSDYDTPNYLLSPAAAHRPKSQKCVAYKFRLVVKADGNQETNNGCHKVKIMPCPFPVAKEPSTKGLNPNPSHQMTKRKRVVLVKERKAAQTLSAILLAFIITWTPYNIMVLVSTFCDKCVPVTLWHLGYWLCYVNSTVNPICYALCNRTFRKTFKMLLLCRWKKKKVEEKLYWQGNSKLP
#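 Assay system: CHO-K1 hM5 cells / Incubation: Fluo-8 loading 80 min at 37 °C plus 30 min room temperature / Technique: Fluo-8 calcium dye fluorescence, kinetic read / Repeats: single replicate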
# M5 antag – antagonists of human muscarinic M5 receptor (CHRM5). P08912. CHO-hM5 cells, Fluo-8 calcium fluorescence, ACh EC80. inhibition, % at 3 µM. 0.59% of 360,000 active. AID 624040;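 active = inhibition above a per-plate cutoff, the mean of that plate's test compounds plus 3 SD, cut at about 27% in these data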;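 also: 0% = acetylcholine EC80 with DMSO and 100% = DMSO without agonist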
# CHRM5 agonist – agonists of human muscarinic M5 receptor (CHRM5) | AID 624037 | CHO-K1 hM5 cells, Fluo-8 calcium fluorescence; 0% DMSO wells, 100% maximal acetylcholine response | P08912 | 0.19% of 360,000 active | activation, % at 3 µM;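 active = activation above the run's mean over test compounds plus 3 SD, cut at about 23% in these data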;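 also: signal is peak over basal fluorescence ratio across the kinetic read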
# CHRM4 agonist – agonists of human muscarinic M4 receptor (CHRM4); P08173; CHO-K1 hM4/Gqi5, Fluo-8 calcium fluorescence; vehicle 0%, full acetylcholine response 100%; activation, % at 3 µM; 0.14% of 360,000 active;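 active = activation above the run mean over all test wells plus 3 SD, cut at about 32% in these data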;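 also: peak over basal fluorescence ratio per well then scaled between controls; 0% = DMSO wells and 100% = acetylcholine at EC100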
# Active calls of the source: *.
SMILES,CHRM4 PAM,M4 antag,M5 PAM,M5 antag,CHRM5 agonist,CHRM4 agonist
CN(C)/C=C/c1onc(-c2c(F)cccc2Cl)c1C#N,12,0,28*,10,3,0
CN(CC/C=C1/c2ccccc2CSc2ccccc21)CCCO,-38,65*,-20,44*,-6,7
Cc1ccc(S(=O)(=O)n2ccc3c2CCCC3=O)cc1,-17,27*,-21,37*,-9,2
O=[N+]([O-])c1ccc(Cl)cc1NCc1cccnc1,-3,-7,-4,9,-15,0
C=CC[C@H](CC(=O)N(CCO)Cc1ccccc1)C(=O)N[C@H](COC(=O)[C@@H](CC=C)CC(=O)OC(C)(C)C)Cc1c[nH]c2ccccc12,-4,27*,-21,14,4,14
CCOC1=C2CN(S(=O)(=O)c3ccc(C)cc3)[C@H](c3ccccc3)C[C@@H]2N(S(=O)(=O)c2ccc(C)cc2)[C@H](c2cccc(C)c2)C1,0,-20,-4,4,3,0
O=S(=O)(NCc1nnc2ccccn12)c1ccc(Cl)cc1,17,-23,3,0,1,0
COc1ccc(CCNC(=O)CN2CCN(Cc3ccccc3F)C2=O)cc1OC,14,10,5,7,2,0
CC(C)n1nnnc1C1c2ccccc2C(=O)N1CCCn1ccnc1 (centres undefined),8,-2,-2,-5,-1,2
CC1CCCCN1CC(=O)Nc1ccc(N2CCCCCC2)cc1 (centres undefined),-14,5,-7,-3,-12,2
Cc1ccc(NC(=O)C2CCN(S(=O)(=O)c3ccc(N4CCCC4=O)cc3)CC2)cc1Cl,-10,24,-15,50*,2,19
CCOC(=O)N1CCN(C(=O)CSCC(=O)Nc2nc(-c3ccc(-c4ccccc4)cc3)cs2)CC1,-9,5,-22,44*,8,19
Cc1ccc(CN2CCNC(=O)C2CC(=O)N(C)C(C2CC2)C2CC2)o1 (centres undefined),11,-6,1,-1,-2,1
CCN(CC)C(=O)C1=C(C)N(Cc2ccccc2)C(=O)C(CC(=O)NCc2cccs2)C1 (centres undefined),0,-1,3,-4,-2,-1
C=CCN(c1ccc(OC)cc1)S(=O)(=O)c1ccc(Cl)c(C(=O)OCC(=O)NC2CC2)c1,-7,4,-10,4,0,4
COc1cccc(NC(=O)CCC(=O)Nc2ccc3nc(N4CCOCC4)cc(C)c3c2)c1,-8,0,-6,20,-1,14
Cc1ccc(CCC(=O)Nc2ccc(N(C)C)cc2)o1,7,-9,-1,-4,2,0
O=C(COC(=O)CSc1ccc(Cl)cc1)NCCc1ccccc1,24*,-14,4,-3,-3,3
C=CCn1c(SCC(=O)NCCC2=CCCCC2)nc2ccc(Cl)cc2c1=O,5,-14,30*,2,4,1
Cc1cccc(-n2c(O)cnc2Nc2nc(C)cc(C)n2)c1,-8,5,-12,27*,0,17
COC(=O)c1ccc(NC(=O)CNC(=O)c2sc3ccccc3c2Cl)cc1,22*,-1,-8,11,1,0
C#CCNC(=O)C[C@@H]1C[C@@]2(C(=O)OC)CCCCC=C2N(Cc2ccc3c(c2)OCO3)C1=O,2,-12,-5,8,3,11
COc1ccc(N2CCN(c3cc(C(=O)NC4CCCCC4)ncn3)CC2)cc1OC,6,-13,0,1,-2,4
Cc1nc(N)sc1C(=O)N/N=C/c1cccnc1,2,4,19*,-8,3,0
O=C(Cc1ccc(Cl)cc1Cl)Nc1ccncc1,-1,5,-6,10,2,13
CSc1nc(SC(C)C(=O)O)c2c3c(sc2n1)COC(C)(C)C3 (centres undefined),8,-5,7,2,-2,0
CCOC(=O)CSc1ccc(C(=O)NCCCN2CCOCC2)cc1[N+](=O)[O-],-17,27*,3,10,-8,0
CN(C)CCN1CCN(C2CN(Cc3ccc([N+](=O)[O-])cc3)S(=O)(=O)C2)CC1 (centres undefined),0,-7,14,-10,2,0
N#Cc1cccc(NC(=O)Cn2cnc(S(=O)(=O)N3CCCCC3)c2)c1,6,-2,5,-2,-1,0
